Experimental data taken from ChEMBL document CHEMBL5058577, “EUbOPEN Chemogenomics Library 2 (Multiplex)” (2022).

System: Fibroblast
Experiment: Multiplex assay against human fibroblast
Type: toxicity, cell-based
How it was run: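 Phenotypes for tubulin, mitochondrial mass and membrane permeability are expressed as per cents of healthy-nucleus cells. Cells were stained live at seeding with Hoechst33342, BioTracker Green Microtubule Cytoskeleton Dye, MitoTracker Red and Annexin V Alexa Fluor 680, then imaged after compound addition on a CQ1 microscope at 37°C and 5% CO2. Machine-learning gating in CellPathfinder separated Hoechst high-intensity objects from normal cells, divided normal cells by nuclear state (healthy, pyknosed, fragmented) and divided pyknosed cells into mitotic or apoptotic.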

[1] = 12 h, 1 µM, compound concentration 1 uM, replicate 1
[2] = 12 h, 1 µM, compound concentration 1 uM, replicate 2
[3] = 12 h, 10 µM, compound concentration 10 uM, replicate 1
[4] = 12 h, 10 µM, compound concentration 10 uM, replicate 2
[5] = 24 h, 1 µM, compound concentration 1 uM, replicate 1
[6] = 24 h, 1 µM, compound concentration 1 uM, replicate 2
[7] = 24 h, 10 µM, compound concentration 10 uM, replicate 1
[8] = 24 h, 10 µM, compound concentration 10 uM, replicate 2
[9] = 48 h, 1 µM, compound concentration 1 uM, replicate 1
[10] = 48 h, 1 µM, compound concentration 1 uM, replicate 2
[11] = 48 h, 10 µM, compound concentration 10 uM, replicate 1
[12] = 48 h, 10 µM, compound concentration 10 uM, replicate 2

Cn1cc(C(=O)OCC2CCN(CCNS(C)(=O)=O)CC2)c2ccccc21
Population Apoptotic (%) [1]: 44%
Population Fragmented Nuclei (%) [1]: 13%
Population Healthy Nuclei (%) [1]: 71%
Population Hoechst High Intensity Objects (%) [1]: 1%
Population Membrane Permeable-Phenotype (%) [1]: 0%
Population Mitochondria Different-Phenotype (%) [1]: 3%
Population Mitotic Cells (%) [1]: 55%
Population Normal (%) [1]: 98%
Population Pyknosed Nuclei (%) [1]: 14%
Population Tubulin-Different-Phenotype (%) [1]: 23%
Total Cell Count [1]: 202
Population Apoptotic (%) [2]: 33%
Population Fragmented Nuclei (%) [2]: 21%
Population Healthy Nuclei (%) [2]: 46%
Population Hoechst High Intensity Objects (%) [2]: 4%
Population Membrane Permeable-Phenotype (%) [2]: 9%
Population Mitochondria Different-Phenotype (%) [2]: 1%
Population Mitotic Cells (%) [2]: 66%
Population Normal (%) [2]: 95%
Population Pyknosed Nuclei (%) [2]: 32%
Population Tubulin-Different-Phenotype (%) [2]: 37%
Total Cell Count [2]: 164
Population Apoptotic (%) [3]: 48%
Population Fragmented Nuclei (%) [3]: 29%
Population Healthy Nuclei (%) [3]: 55%
Population Hoechst High Intensity Objects (%) [3]: 3%
Population Membrane Permeable-Phenotype (%) [3]: 0%
Population Mitochondria Different-Phenotype (%) [3]: 9%
Population Mitotic Cells (%) [3]: 51%
Population Normal (%) [3]: 96%
Population Pyknosed Nuclei (%) [3]: 14%
Population Tubulin-Different-Phenotype (%) [3]: 41%
Total Cell Count [3]: 207
Population Apoptotic (%) [4]: 25%
Population Fragmented Nuclei (%) [4]: 32%
Population Healthy Nuclei (%) [4]: 51%
Population Hoechst High Intensity Objects (%) [4]: 5%
Population Membrane Permeable-Phenotype (%) [4]: 5%
Population Mitochondria Different-Phenotype (%) [4]: 7%
Population Mitotic Cells (%) [4]: 75%
Population Normal (%) [4]: 94%
Population Pyknosed Nuclei (%) [4]: 16%
Population Tubulin-Different-Phenotype (%) [4]: 47%
Total Cell Count [4]: 184
Population Apoptotic (%) [5]: 31%
Population Fragmented Nuclei (%) [5]: 13%
Population Healthy Nuclei (%) [5]: 74%
Population Hoechst High Intensity Objects (%) [5]: 5%
Population Membrane Permeable-Phenotype (%) [5]: 0%
Population Mitochondria Different-Phenotype (%) [5]: 0%
Population Mitotic Cells (%) [5]: 68%
Population Normal (%) [5]: 94%
Population Pyknosed Nuclei (%) [5]: 11%
Population Tubulin-Different-Phenotype (%) [5]: 23%
Total Cell Count [5]: 201
Population Apoptotic (%) [6]: 30%
Population Fragmented Nuclei (%) [6]: 25%
Population Healthy Nuclei (%) [6]: 47%
Population Hoechst High Intensity Objects (%) [6]: 2%
Population Membrane Permeable-Phenotype (%) [6]: 7%
Population Mitochondria Different-Phenotype (%) [6]: 6%
Population Mitotic Cells (%) [6]: 69%
Population Normal (%) [6]: 97%
Population Pyknosed Nuclei (%) [6]: 26%
Population Tubulin-Different-Phenotype (%) [6]: 48%
Total Cell Count [6]: 168
Population Apoptotic (%) [7]: 80%
Population Fragmented Nuclei (%) [7]: 33%
Population Healthy Nuclei (%) [7]: 53%
Population Hoechst High Intensity Objects (%) [7]: 5%
Population Membrane Permeable-Phenotype (%) [7]: 0%
Population Mitochondria Different-Phenotype (%) [7]: 3%
Population Mitotic Cells (%) [7]: 20%
Population Normal (%) [7]: 94%
Population Pyknosed Nuclei (%) [7]: 13%
Population Tubulin-Different-Phenotype (%) [7]: 42%
Total Cell Count [7]: 201
Population Apoptotic (%) [8]: 41%
Population Fragmented Nuclei (%) [8]: 40%
Population Healthy Nuclei (%) [8]: 43%
Population Hoechst High Intensity Objects (%) [8]: 4%
Population Membrane Permeable-Phenotype (%) [8]: 3%
Population Mitochondria Different-Phenotype (%) [8]: 5%
Population Mitotic Cells (%) [8]: 58%
Population Normal (%) [8]: 95%
Population Pyknosed Nuclei (%) [8]: 16%
Population Tubulin-Different-Phenotype (%) [8]: 52%
Total Cell Count [8]: 188
Population Apoptotic (%) [9]: 54%
Population Fragmented Nuclei (%) [9]: 14%
Population Healthy Nuclei (%) [9]: 72%
Population Hoechst High Intensity Objects (%) [9]: 5%
Population Membrane Permeable-Phenotype (%) [9]: 0%
Population Mitochondria Different-Phenotype (%) [9]: 1%
Population Mitotic Cells (%) [9]: 45%
Population Normal (%) [9]: 94%
Population Pyknosed Nuclei (%) [9]: 12%
Population Tubulin-Different-Phenotype (%) [9]: 23%
Total Cell Count [9]: 197
Population Apoptotic (%) [10]: 52%
Population Fragmented Nuclei (%) [10]: 33%
Population Healthy Nuclei (%) [10]: 54%
Population Hoechst High Intensity Objects (%) [10]: 4%
Population Membrane Permeable-Phenotype (%) [10]: 5%
Population Mitochondria Different-Phenotype (%) [10]: 2%
Population Mitotic Cells (%) [10]: 47%
Population Normal (%) [10]: 95%
Population Tubulin-Different-Phenotype (%) [10]: 43%
Total Cell Count [10]: 177
Population Apoptotic (%) [11]: 68%
Population Fragmented Nuclei (%) [11]: 28%
Population Healthy Nuclei (%) [11]: 58%
Population Hoechst High Intensity Objects (%) [11]: 9%
Population Membrane Permeable-Phenotype (%) [11]: 0%
Population Mitochondria Different-Phenotype (%) [11]: 9%
Population Mitotic Cells (%) [11]: 32%
Population Normal (%) [11]: 90%
Population Pyknosed Nuclei (%) [11]: 13%
Population Tubulin-Different-Phenotype (%) [11]: 49%
Total Cell Count [11]: 199
Population Apoptotic (%) [12]: 50%
Population Fragmented Nuclei (%) [12]: 40%
Population Healthy Nuclei (%) [12]: 46%
Population Hoechst High Intensity Objects (%) [12]: 6%
Population Membrane Permeable-Phenotype (%) [12]: 2%
Population Mitochondria Different-Phenotype (%) [12]: 8%
Population Mitotic Cells (%) [12]: 50%
Population Normal (%) [12]: 93%
Population Pyknosed Nuclei (%) [12]: 12%
Population Tubulin-Different-Phenotype (%) [12]: 60%
Total Cell Count [12]: 190

C[C@@H]1CC(=O)Nc2cccc(-c3ccc4c(c3)c(-c3cnn(C)c3)nn4C)c2N1
Population Apoptotic (%) [1]: 38%
Population Fragmented Nuclei (%) [1]: 20%
Population Healthy Nuclei (%) [1]: 63%
Population Hoechst High Intensity Objects (%) [1]: 1%
Population Membrane Permeable-Phenotype (%) [1]: 0%
Population Mitochondria Different-Phenotype (%) [1]: 4%
Population Mitotic Cells (%) [1]: 61%
Population Normal (%) [1]: 98%
Population Pyknosed Nuclei (%) [1]: 15%
Population Tubulin-Different-Phenotype (%) [1]: 31%
Total Cell Count [1]: 115
Population Fragmented Nuclei (%) [2]: 26%
Population Healthy Nuclei (%) [2]: 47%
Population Hoechst High Intensity Objects (%) [2]: 5%
Population Membrane Permeable-Phenotype (%) [2]: 8%
Population Mitochondria Different-Phenotype (%) [2]: 12%
Population Normal (%) [2]: 94%
Population Pyknosed Nuclei (%) [2]: 26%
Population Tubulin-Different-Phenotype (%) [2]: 51%
Total Cell Count [2]: 105
Population Apoptotic (%) [3]: 40%
Population Fragmented Nuclei (%) [3]: 17%
Population Healthy Nuclei (%) [3]: 65%
Population Hoechst High Intensity Objects (%) [3]: 5%
Population Membrane Permeable-Phenotype (%) [3]: 1%
Population Mitochondria Different-Phenotype (%) [3]: 19%
Population Mitotic Cells (%) [3]: 59%
Population Normal (%) [3]: 94%
Population Pyknosed Nuclei (%) [3]: 17%
Population Tubulin-Different-Phenotype (%) [3]: 63%
Total Cell Count [3]: 161
Population Apoptotic (%) [4]: 30%
Population Fragmented Nuclei (%) [4]: 11%
Population Healthy Nuclei (%) [4]: 58%
Population Hoechst High Intensity Objects (%) [4]: 6%
Population Membrane Permeable-Phenotype (%) [4]: 7%
Population Mitochondria Different-Phenotype (%) [4]: 5%
Population Mitotic Cells (%) [4]: 69%
Population Normal (%) [4]: 93%
Population Pyknosed Nuclei (%) [4]: 30%
Population Tubulin-Different-Phenotype (%) [4]: 68%
Total Cell Count [4]: 126
Population Apoptotic (%) [5]: 57%
Population Fragmented Nuclei (%) [5]: 16%
Population Healthy Nuclei (%) [5]: 67%
Population Hoechst High Intensity Objects (%) [5]: 2%
Population Membrane Permeable-Phenotype (%) [5]: 2%
Population Mitochondria Different-Phenotype (%) [5]: 5%
Population Mitotic Cells (%) [5]: 42%
Population Normal (%) [5]: 97%
Population Pyknosed Nuclei (%) [5]: 15%
Population Tubulin-Different-Phenotype (%) [5]: 33%
Total Cell Count [5]: 122
Population Apoptotic (%) [6]: 35%
Population Fragmented Nuclei (%) [6]: 29%
Population Healthy Nuclei (%) [6]: 50%
Population Hoechst High Intensity Objects (%) [6]: 7%
Population Membrane Permeable-Phenotype (%) [6]: 11%
Population Mitochondria Different-Phenotype (%) [6]: 9%
Population Mitotic Cells (%) [6]: 65%
Population Normal (%) [6]: 92%
Population Pyknosed Nuclei (%) [6]: 19%
Population Tubulin-Different-Phenotype (%) [6]: 60%
Total Cell Count [6]: 112
Population Apoptotic (%) [7]: 75%
Population Fragmented Nuclei (%) [7]: 19%
Population Healthy Nuclei (%) [7]: 69%
Population Hoechst High Intensity Objects (%) [7]: 10%
Population Membrane Permeable-Phenotype (%) [7]: 0%
Population Mitochondria Different-Phenotype (%) [7]: 15%
Population Mitotic Cells (%) [7]: 25%
Population Normal (%) [7]: 89%
Population Pyknosed Nuclei (%) [7]: 11%
Population Tubulin-Different-Phenotype (%) [7]: 66%
Total Cell Count [7]: 158
Population Apoptotic (%) [8]: 42%
Population Fragmented Nuclei (%) [8]: 13%
Population Healthy Nuclei (%) [8]: 57%
Population Hoechst High Intensity Objects (%) [8]: 5%
Population Membrane Permeable-Phenotype (%) [8]: 1%
Population Mitochondria Different-Phenotype (%) [8]: 4%
Population Mitotic Cells (%) [8]: 57%
Population Normal (%) [8]: 94%
Population Pyknosed Nuclei (%) [8]: 29%
Population Tubulin-Different-Phenotype (%) [8]: 76%
Total Cell Count [8]: 119
Population Apoptotic (%) [9]: 50%
Population Fragmented Nuclei (%) [9]: 25%
Population Healthy Nuclei (%) [9]: 60%
Population Hoechst High Intensity Objects (%) [9]: 5%
Population Membrane Permeable-Phenotype (%) [9]: 1%
Population Mitochondria Different-Phenotype (%) [9]: 6%
Population Mitotic Cells (%) [9]: 50%
Population Normal (%) [9]: 94%
Population Pyknosed Nuclei (%) [9]: 14%
Population Tubulin-Different-Phenotype (%) [9]: 21%
Total Cell Count [9]: 114
Population Apoptotic (%) [10]: 30%
Population Fragmented Nuclei (%) [10]: 36%
Population Healthy Nuclei (%) [10]: 50%
Population Hoechst High Intensity Objects (%) [10]: 2%
Population Membrane Permeable-Phenotype (%) [10]: 12%
Population Mitochondria Different-Phenotype (%) [10]: 8%
Population Mitotic Cells (%) [10]: 69%
Population Normal (%) [10]: 97%
Population Pyknosed Nuclei (%) [10]: 13%
Population Tubulin-Different-Phenotype (%) [10]: 60%
Total Cell Count [10]: 102
Population Apoptotic (%) [11]: 92%
Population Fragmented Nuclei (%) [11]: 17%
Population Healthy Nuclei (%) [11]: 73%
Population Hoechst High Intensity Objects (%) [11]: 3%
Population Membrane Permeable-Phenotype (%) [11]: 0%
Population Mitochondria Different-Phenotype (%) [11]: 19%
Population Mitotic Cells (%) [11]: 7%
Population Normal (%) [11]: 96%
Population Pyknosed Nuclei (%) [11]: 8%
Population Tubulin-Different-Phenotype (%) [11]: 68%
Total Cell Count [11]: 162
Population Apoptotic (%) [12]: 60%
Population Healthy Nuclei (%) [12]: 62%
Population Hoechst High Intensity Objects (%) [12]: 4%
Population Membrane Permeable-Phenotype (%) [12]: 6%
Population Mitochondria Different-Phenotype (%) [12]: 2%
Population Mitotic Cells (%) [12]: 39%
Population Normal (%) [12]: 95%
Population Pyknosed Nuclei (%) [12]: 19%
Population Tubulin-Different-Phenotype (%) [12]: 69%
Total Cell Count [12]: 122
